We go through three compounds from ChEMBL document CHEMBL1150203, “Antimicrobial diterpenes of Croton sonderianus, 1. Hardwickic and 3,4-secotrachylobanoic acids” (1991).

The test system of test [1] is Trametes sanguinea. Nature of the test: Antifungal activity against Polyporus sanguineus ATCC 16422 at 1 mg/ml after 48 hrs by agar-well diffusion assay. The settings on record: for zone of inhibition at 1000 µg/mL: ATCC 16422, 48 h, read-out: IZ. The class given is functional. In short, it runs like this:
(§1)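 Fungi and yeasts streaked on mycophil agar from broth culture diluted 1:10 in sterile water; 100 μl of compound at 1 mg/ml placed in 11 mm cork-borer wells; plates held at 30°. Inhibition zone width (mm) recorded at 48 and 72 h and coded – to ++++ (1–2, 3–6, 7–12, >13 mm); amphotericin B positive control.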
In general terms: In agar diffusion tests the substance spreads into inoculated agar from a disc or well.

Test [2] relates to Saccharomyces cerevisiae. As to the kind of experiment: Antifungal activity against Saccharomyces cerevisiae ATCC 9763 after 48 hrs by twofold serial dilution method. The class given is functional. As to conditions: ATCC 9763, 48 h.
Test [3] has as its system Candida albicans. Nature of the test: Antifungal activity against Candida albicans ATCC 10231 at 1 mg/ml after 48 hrs by agar-well diffusion assay. The class given is functional. As to conditions: ATCC 10231, 48 h, read-out: IZ. In short, it runs like this:
as §1

Test [4] has as its system Candida albicans. As to the kind of experiment: Antifungal activity against Candida albicans ATCC 10231 at 1 mg/ml after 72 hrs by agar-well diffusion assay. The class given is functional. As to conditions: ATCC 10231, 72 h, read-out: IZ. An outline of the steps:
as §1

Test [5] deals with Saccharomyces cerevisiae. As to the kind of experiment: Antifungal activity against Saccharomyces cerevisiae ATCC 9763 at 1 mg/ml after 72 hrs by agar-well diffusion assay. It counts as functional. In short, it runs like this: as §1
The test system of test [6] is Trichophyton mentagrophytes. Nature of the test: Antifungal activity against Trichophyton mentagrophytes ATCC 9972 at 1 mg/ml after 48 hrs by agar-well diffusion assay. The class given is functional. The settings on record: ATCC 9972, 48 h, read-out: IZ. In short, it runs like this:
as §1

The subject of test [7] is Saccharomyces cerevisiae. Nature of the test: Antifungal activity against Saccharomyces cerevisiae ATCC 9763 at 1 mg/ml after 48 hrs by agar-well diffusion assay. The class given is functional. In short, it runs like this:
as §1

The test system of test [8] is Saccharomyces cerevisiae. As to the kind of experiment: Antifungal activity against Saccharomyces cerevisiae ATCC 9763 after 24 hrs by twofold serial dilution method. The class given is functional. As to conditions: ATCC 9763, 24 h.
Test [9] concerns Trametes sanguinea. As to the kind of experiment: Antifungal activity against Polyporus sanguineus ATCC 16422 at 1 mg/ml after 72 hrs by agar-well diffusion assay. It counts as functional. The settings on record: for zone of inhibition at 1000 µg/mL: ATCC 16422, 72 h, read-out: IZ. An outline of the steps: as §1
In test [10] the test system is Aspergillus niger. Nature of the test: Antifungal activity against Aspergillus niger ATCC 16888 at 1 mg/ml after 72 hrs by agar-well diffusion assay. It counts as functional. An outline of the steps: as §1
In test [11] the test system is Trichophyton mentagrophytes. As to the kind of experiment: Antifungal activity against Trichophyton mentagrophytes ATCC 9972 at 1 mg/ml after 72 hrs by agar-well diffusion assay. It counts as functional. The settings on record: ATCC 9972, 72 h, read-out: IZ. An outline of the steps: as §1
The subject of test [12] is Trichophyton mentagrophytes. As to the kind of experiment: Antifungal activity against Trichophyton mentagrophytes ATCC 9972 after 24 hrs by twofold serial dilution method. The class given is functional. As to conditions: ATCC 9972, 24 h.
Test [13] deals with Aspergillus niger. Nature of the test: Antifungal activity against Aspergillus niger ATCC 16888 at 1 mg/ml after 48 hrs by agar-well diffusion assay. The class given is functional. An outline of the steps:
as §1

Test [14] deals with Helminthosporium. Nature of the test: Antifungal activity against Helminthosporium ATCC 4671 at 1 mg/ml after 48 hrs by agar-well diffusion assay. It counts as functional. The settings on record: ATCC 4671, 48 h, read-out: IZ. In short, it runs like this: as §1
The test system of test [15] is Helminthosporium. Nature of the test: Antifungal activity against Helminthosporium ATCC 4671 at 1 mg/ml after 72 hrs by agar-well diffusion assay. It counts as functional. The settings on record: for zone of inhibition at 1000 µg/mL: ATCC 4671, 72 h, read-out: IZ. An outline of the steps: as §1
Test [16] has as its system Trichophyton mentagrophytes. Nature of the test: Antifungal activity against Trichophyton mentagrophytes ATCC 9972 after 48 hrs by twofold serial dilution method. The class given is functional. As to conditions: ATCC 9972, 48 h.
Test [17] relates to Bacillus subtilis. Nature of the test: Antibacterial activity against Bacillus subtilis ATCC 6633 after 48 hrs by twofold serial dilution method. As to conditions: ATCC 6633, 48 h. The class given is functional.
The subject of test [18] is Bacillus subtilis. As to the kind of experiment: Antibacterial activity against Bacillus subtilis ATCC 6633 at 1 mg/ml after 24 hrs by agar-well diffusion assay. The class given is functional. As to conditions: ATCC 6633, 24 h, read-out: IZ. In short, it runs like this:
(§2)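 Agar-well diffusion on eugon agar, bacteria streaked by quadrant method from broth culture diluted 1:10 in sterile water; 11 mm wells given 100 μl of compound at 1 mg/ml; 37° incubation. Zone width (mm) read at 24 and 48 h, coded –, + (1–2), ++ (3–6), +++ (7–12), ++++ (>13); streptomycin sulfate positive control.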

Test [19] has as its system Escherichia coli. Nature of the test: Antibacterial activity against Escherichia coli ATCC 10536 at 1 mg/ml after 48 hrs by agar-well diffusion assay. The class given is functional. In short, it runs like this:
as §2

Test [20] relates to Bacillus subtilis. As to the kind of experiment: Antibacterial activity against Bacillus subtilis ATCC 6633 at 1 mg/ml after 48 hrs by agar-well diffusion assay. The class given is functional. The settings on record: ATCC 6633, 48 h, read-out: IZ. An outline of the steps:
as §2

In test [21] the test system is Escherichia coli. As to the kind of experiment: Antibacterial activity against Escherichia coli ATCC 10536 at 1 mg/ml after 24 hrs by agar-well diffusion assay. It counts as functional. An outline of the steps: as §2
Test [22] concerns Staphylococcus aureus. As to the kind of experiment: Antibacterial activity against Staphylococcus aureus ATCC 6538 at 1 mg/ml after 24 hrs by agar-well diffusion assay. The class given is functional. As to conditions: ATCC 6538, 24 h, read-out: IZ. In short, it runs like this: as §2
In test [23] the test system is Staphylococcus aureus. As to the kind of experiment: Antibacterial activity against Staphylococcus aureus ATCC 6538 at 1 mg/ml after 48 hrs by agar-well diffusion assay. It counts as functional. As to conditions: ATCC 6538, 48 h, read-out: IZ. In short, it runs like this:
as §2

The test system of test [24] is Pseudomonas aeruginosa. As to the kind of experiment: Antibacterial activity against Pseudomonas aeruginosa ATCC 15442 at 1 mg/ml after 48 hrs by agar-well diffusion assay. The class given is functional. An outline of the steps: as §2
In test [25] the test system is Mycolicibacterium smegmatis. As to the kind of experiment: Antibacterial activity against Mycobacterium smegmatis ATCC 607 at 1 mg/ml after 48 hrs by agar-well diffusion assay. The settings on record: ATCC 607, 48 h, read-out: IZ.
The subject of test [26] is Mycolicibacterium smegmatis. As to the kind of experiment: Antibacterial activity against Mycobacterium smegmatis ATCC 607 at 1 mg/ml after 48 hrs by agar-well diffusion assay. As to conditions: ATCC 607, 48 h, read-out: IZ. It counts as functional. In short, it runs like this: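 Quadrant-streaked eugon agar plates (broth culture diluted 1:10 in water) with 11 mm wells receiving 100 μl of 1 mg/ml compound, incubated at 37°; inhibition zone width in mm scored at 48 h and 72 h as –, +, ++, +++, ++++ (1–2, 3–6, 7–12, >13 mm); streptomycin sulfate control.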

Test [27] relates to Bacillus subtilis. As to the kind of experiment: Antibacterial activity against Bacillus subtilis ATCC 6633 after 24 hrs by twofold serial dilution method. It counts as functional. As to conditions: ATCC 6633, 24 h.
Test [28] has as its system Pseudomonas aeruginosa. As to the kind of experiment: Antibacterial activity against Pseudomonas aeruginosa ATCC 15442 at 1 mg/ml after 24 hrs by agar-well diffusion assay. The class given is functional. An outline of the steps: as §2

In brackets after ≈: the same amount, converted by molar mass. Activity calls are given as the source filed them. No cut-off for these calls is given here.

Turning to `C[C@@H]1[C@H](O)[C@@H](C)/C=C/C=C/C=C/C=C/C=C/C=C/C=C/[C@H](O[C@@H]2O[C@H](C)[C@@H](O)[C@H](N)[C@@H]2O)C[C@@H]2O[C@](O)(C[C@@H](O)C[C@@H](O)[C@H](O)CC[C@@H](O)C[C@@H](O)CC(=O)O[C@H]1C)C[C@H](O)[C@H]2C(=O)O` [AMPHOTERICIN B], the zone of inhibition at 1000 µg/mL in the test on Trametes sanguinea [1] is above 12 mm; with Candida albicans [3], 7 mm; in the test on Candida albicans [4], 7 mm; in the test on Saccharomyces cerevisiae [5] (ATCC 9763, 72 h, read-out: IZ) it was 7 mm; in [6], 7 mm; in the test on Saccharomyces cerevisiae [7] (ATCC 9763, 48 h, read-out: IZ) it was 7 mm. The zone of inhibition at 1000 µg/mL in the test on Trametes sanguinea [9] is above 12 mm; in the test on Aspergillus niger [10] (ATCC 16888, 72 h, read-out: IZ) it was 7 mm; in [11] it was 7 mm; with Aspergillus niger [13] (ATCC 16888, 48 h, read-out: IZ) it was 7 mm; in the test on Helminthosporium [14], above 12 mm; in the test on Helminthosporium [15], above 12 mm. For the same compound, the MIC (usually the least concentration at which growth counts as inhibited) against Saccharomyces cerevisiae [2] stood at 12.5 µg/mL (≈ 13.5 µM); in the test on Saccharomyces cerevisiae [8], 6.25 µg/mL (≈ 6.76 µM); in test [12] it was 0.78 µg/mL (≈ 0.844 µM); in test [16] it was 0.78 µg/mL (≈ 0.844 µM).

For `C=C(C)[C@@H]1CC[C@@]23C[C@@H]4[C@@H](C[C@H]2[C@]1(C)CCC(=O)O)[C@@]4(C)C3`, the zone of inhibition at 1000 µg/mL in the test on Trametes sanguinea [1] is 3 mm; in the test on Candida albicans [3], 3 mm; with Candida albicans [4] it was 3 mm; in the test on Bacillus subtilis [18], above 12 mm; in the test on Bacillus subtilis [20] it was 7 mm; in test [6], 3 mm. The zone of inhibition at 1000 µg/mL with Staphylococcus aureus [22] came to 7 mm; with Staphylococcus aureus [23], 7 mm; in the test on Trametes sanguinea [9], 1 mm; in test [25] it was 7 mm; in test [11], 1 mm; in [26] it was 7 mm. Besides, in the test on Helminthosporium [14], the zone of inhibition at 1000 µg/mL is 1 mm. Also, the MIC against Saccharomyces cerevisiae [2] is 100 µg/mL (≈ 331 µM); in the test on Bacillus subtilis [17], 25 µg/mL (≈ 82.7 µM); against Saccharomyces cerevisiae [8] it was 100 µg/mL (≈ 331 µM); with Bacillus subtilis [27], 25 µg/mL (≈ 82.7 µM). Further, the “inhibition zone (IZ)” value with Escherichia coli [19], in the test on Saccharomyces cerevisiae [5], with Escherichia coli [21], with Saccharomyces cerevisiae [7], with Pseudomonas aeruginosa [24] and in the test with Aspergillus niger [10] was “inactive” in each case. For the same compound, the “inhibition zone (IZ)” value in the test on Aspergillus niger [13], with Helminthosporium [15] and in the test on Pseudomonas aeruginosa [28] was “inactive” in each case.

In the case of `C[C@@H]1CC[C@@]2(C)C(C(=O)O)=CCC[C@@H]2[C@@]1(C)CCc1ccoc1`, the “inhibition zone (IZ)” value with Trametes sanguinea [1], in the test on Escherichia coli [19], in the test with Saccharomyces cerevisiae [5], in the test on Escherichia coli [21], with Saccharomyces cerevisiae [7] and in the test on Pseudomonas aeruginosa [24] was “inactive” each time. In addition, the “inhibition zone (IZ)” value in the test on Trametes sanguinea [9], in the test with Aspergillus niger [10], with Aspergillus niger [13] and with Pseudomonas aeruginosa [28] was “inactive” each time. The MIC against Bacillus subtilis [17] turned out to be 1.56 µg/mL (≈ 4.93 µM); in test [12] it was 25 µg/mL (≈ 79 µM); in the test on Bacillus subtilis [27] it was 0.78 µg/mL (≈ 2.46 µM); in [16], 25 µg/mL (≈ 79 µM). Also, the zone of inhibition at 1000 µg/mL in the test with Candida albicans [3] is 1 mm; in the test with Candida albicans [4] it was 3 mm; in the test with Bacillus subtilis [18] it was 7 mm; with Bacillus subtilis [20], 7 mm; in test [6], 7 mm; in the test with Staphylococcus aureus [22], 3 mm. Also, the zone of inhibition at 1000 µg/mL with Staphylococcus aureus [23] worked out at 3 mm; in [25] it was 7 mm; in test [11] it was 3 mm; in [26] it was 7 mm; in the test with Helminthosporium [14], 3 mm; with Helminthosporium [15], 3 mm.
